Consider nine compounds from ChEMBL document CHEMBL1146294 (Bioorg Med Chem Lett, 2007).

In one series the test system is HT-29. Put plainly: Antiproliferative activity against HT29 cells. The format is functional, cell-based. As to conditions: Homo sapiens.
Another series relates to MCF7. Put plainly: Antiproliferative activity against MCF7 cells. The format is functional, cell-based. The settings on record: Homo sapiens.
Series [1] in a line: Stability in phosphate buffer. The format is physicochemical.
Series [2] has as its target Prostaglandin G/H synthase 1 (Homo sapiens) (UniProt P23219). Briefly: Inhibition of COX1 by human platelet assay. Set-up: concentration or dose not given beside the values. The settings on record: concentration not given here. The procedure, abridged:
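Enzyme activities measured in human platelets incubated for 60 min in buffer solution at 37 °C. 12-LOX activity was read out as formation of 12(S)-HETE. COX-1 activity was read out as formation of its eicosanoid product.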

Series [3] concerns Arachidonate 12-lipoxygenase, platelet type (Homo sapiens). Briefly: Inhibition of LOX12 by human platelet assay. The settings on record: concentration not given here. Set-up: concentration or dose not given beside the values.

SMILES strings stand for the structures. pIC50: −log10 of the molar value.

Prostaglandin G/H synthase 1 (Homo sapiens), sequence (P23219 whole entry): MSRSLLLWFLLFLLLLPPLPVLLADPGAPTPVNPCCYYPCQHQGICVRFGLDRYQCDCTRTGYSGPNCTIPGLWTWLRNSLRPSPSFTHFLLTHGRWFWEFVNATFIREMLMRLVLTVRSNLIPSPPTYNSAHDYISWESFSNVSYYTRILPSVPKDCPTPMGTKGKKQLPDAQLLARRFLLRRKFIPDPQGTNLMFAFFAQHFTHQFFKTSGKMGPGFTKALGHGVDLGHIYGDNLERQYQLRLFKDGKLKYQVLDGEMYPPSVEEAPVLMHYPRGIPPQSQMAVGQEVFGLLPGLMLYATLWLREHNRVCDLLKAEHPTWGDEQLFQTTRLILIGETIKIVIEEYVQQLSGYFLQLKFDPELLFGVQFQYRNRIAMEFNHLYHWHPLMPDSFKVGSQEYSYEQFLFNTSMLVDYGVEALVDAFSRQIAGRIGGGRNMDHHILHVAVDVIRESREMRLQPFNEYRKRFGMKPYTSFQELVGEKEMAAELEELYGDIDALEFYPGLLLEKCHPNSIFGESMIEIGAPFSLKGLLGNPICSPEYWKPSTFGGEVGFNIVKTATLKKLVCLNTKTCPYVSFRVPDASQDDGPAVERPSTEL

For the compound `CC(=O)OCC(OC(C)=O)C(OC(C)=O)C(Cn1c2nc(=O)n(CCCCCOC(=O)C(C)c3ccc(CC(C)C)cc3)c(=O)c-2nc2cc(C)c(C)cc21)OC(C)=O` (stereo not drawn), the negative-log IC50 (pIC50) (as a rule, the negative decadic logarithm of the IC50, by convention in mol/L) was 4.88 with HT-29 and 5.02 in the series on MCF7. Moreover, the Stability entry in series [1] is given as “Stable”. Besides, the inhibition (commonly the relative decrease from the control value, in per cent) in series [2] was 43%; in series [3] it was less than 11%.

`CC(=O)OCC(OC(C)=O)C(OC(C)=O)C(Cn1c2nc(=O)[nH]c(=O)c-2nc2cc(C)c(C)cc21)OC(C)=O` (stereo not drawn): the negative logarithm of the IC50 (pIC50) in the series on HT-29 was 4.04; in the series with MCF7 it was 4.27.

Take `CC(=O)OCC(OC(C)=O)C(OC(C)=O)C(Cn1c2nc(=O)n(CCCCOC(=O)C(C)c3ccc(CC(C)C)cc3)c(=O)c-2nc2cc(C)c(C)cc21)OC(C)=O` (stereo not drawn): the pIC50 was 4.98 with HT-29 and 5.02 with MCF7. The Stability entry in series [1] is “Stable”. Further, the inhibition is 37% in series [2] and less than 11% in series [3].

`CC(=O)OCC(OC(C)=O)C(OC(C)=O)C(Cn1c2nc(=O)n(CCCOC(=O)C(C)c3ccc(CC(C)C)cc3)c(=O)c-2nc2cc(C)c(C)cc21)OC(C)=O` (stereo not drawn): the negative logarithm of the IC50 (pIC50) is 5.03 in the series on HT-29 and 5.11 with MCF7. Further, the Stability entry in series [1] is on record as “Stable”. Further, the inhibition in series [2] was 15%; in series [3] it was less than 11%.

On to `CC(=O)OCC(OC(C)=O)C(OC(C)=O)C(Cn1c2nc(=O)n(CCO)c(=O)c-2nc2cc(C)c(C)cc21)OC(C)=O` (stereo not drawn), for which the pIC50 in the series on HT-29 and in the series with MCF7 was less than 4.00 each time.

Take `CC(=O)OCC(OC(C)=O)C(OC(C)=O)C(Cn1c2nc(=O)n(COC(=O)C(C)c3ccc(CC(C)C)cc3)c(=O)c-2nc2cc(C)c(C)cc21)OC(C)=O` (stereo not drawn): the pIC50 was 4.92 in the series with HT-29 and 4.91 in the series on MCF7. Besides, the Stability entry in series [1] is listed as “Stable”. The results for the inhibition in series [2] and in series [3] were 15% and less than 11%, respectively.

As for `CC(=O)OCC(OC(C)=O)C(OC(C)=O)C(Cn1c2nc(=O)n(CCOC(=O)C(C)c3ccc(CC(C)C)cc3)c(=O)c-2nc2cc(C)c(C)cc21)OC(C)=O` (stereo not drawn), the pIC50 in the series with HT-29 was 4.90; with MCF7, 4.83. Also, the Stability entry in series [1] was “Stable”. In addition, the inhibition in series [2] was 15%; in series [3], less than 11%.

`O=c1[nH]cc(F)c(=O)[nH]1` [FLUOROURACIL] had a negative-log IC50 (pIC50) in the series with HT-29 of 5.14.

Consider `CC(C)Cc1ccc([C@H](C)C(=O)O)cc1` [DEXIBUPROFEN], for which the pIC50 is less than 3.00 in the series on HT-29 and 3.10 in the series with MCF7. The inhibition in series [2] worked out at 90%.
